Each structure is given as a SMILES string.

This note sets out measurements from ChEMBL document CHEMBL1921792, “Synthesis and anticonvulsant activity of trans- and cis-2-(2,6-dimethylphenoxy)-N-(2- or 4-hydroxycyclohexyl)acetamides and their amine analogs” (Bioorg Med Chem, 2011).

Series [1] has as its system Mus musculus. Nature of the series: Neurotoxicity in mouse assessed as inability to maintain equilibrium on rotarod at 100 mg/kg, ip after 0.5 hrs by rotarod test. It is filed as toxicity, organism-based. Further details: dose 100 mg/kg, route intraperitoneal. To be noted: in vivo. The method in brief:
(§1)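 Drug given ip to mice as a suspension in 0.5% methylcellulose. At the stated time after dosing, each mouse was placed on a 1 inch knurled rod turning at 6 rpm. Neurotoxicity = inability to stay balanced at least 1 min in each of three trials. Scored as animals toxic/animals tested in small groups.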
(In the rotarod test animals must keep their balance on a rotating rod.)

For series [2], the system named is Mus musculus. Nature of the series: Neurotoxicity in mouse assessed as inability to maintain equilibrium on rotarod at 300 mg/kg, ip after 4 hrs using rotarod test. It is filed as toxicity, organism-based. Further details: dose 300 mg/kg, route intraperitoneal. As to conditions: in vivo. The gist of the method: as §1
In series [3] the test system is Mus musculus. Briefly: Neurotoxicity in ip dosed mouse assessed as inability to maintain equilibrium on rotarod by rotarod test. Format: toxicity, organism-based. As to conditions: in vivo. The gist of the method: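 Mice dosed ip with a suspension in 0.5% methylcellulose, then placed on a 1 inch knurled plastic rod rotating at 6 rpm. Toxicity = failure to keep equilibrium for at least 1 min in each of three trials.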

The subject of series [4] is Mus musculus. Nature of the series: Anticonvulsant activity in ip dosed mouse assessed as protection against maximal electric shock-induced seizures. Format: functional.
In series [5] the test system is Mus musculus. Briefly: Neurotoxicity in mouse assessed as inability to maintain equilibrium on rotarod at 300 mg/kg, ip after 0.5 hrs by rotarod test. Format: toxicity, organism-based. Further details: dose 300 mg/kg, route intraperitoneal. To be noted: in vivo. The gist of the method: as §1
Series [6] deals with Mus musculus. Nature of the series: Neurotoxicity in mouse assessed as inability to maintain equilibrium on rotarod at 300 mg/kg, ip after 0.5 hrs using rotarod test. It is filed as toxicity, organism-based. Further details: dose 300 mg/kg, route intraperitoneal. To be noted: in vivo. The gist of the method:
as §1

The species entered for series [7] is Mus musculus. Briefly: Protective index, ratio of TD50 for neurotoxicity in mouse to ED50 for inhibition of maximal electroshock-induced seizures in mouse. Format: functional. A general note: The maximal electroshock test induces tonic seizures with an electrical stimulus.
Series [8] relates to Mus musculus. Nature of the series: Neurotoxicity in mouse assessed as inability to maintain equilibrium on rotarod at 300 mg/kg, ip after 0.25 hrs using rotarod test. To be noted: in vivo. It is filed as toxicity, organism-based. Further details: dose 300 mg/kg, route intraperitoneal. The method in brief:
as §1

Series [9] deals with Mus musculus. Nature of the series: Neurotoxicity in mouse assessed as inability to maintain equilibrium on rotarod at 300 mg/kg, ip after 2 hrs using rotarod test. It is filed as toxicity, organism-based. Further details: dose 300 mg/kg, route intraperitoneal. As to conditions: in vivo. The method in brief: as §1

For the compound `Cc1cccc(C)c1OCC(=O)NC1CCCCC1O.Cl` (racemic; 4), the Activity entry with Mus musculus [1] is given as “Non-toxic”; in the series with Mus musculus [2], “Non-toxic”; in the series on Mus musculus [5], “Non-toxic”; in the series with Mus musculus [6], “Toxic”; in the series with Mus musculus [8] it was “Toxic”; in the series with Mus musculus [9] it was “Non-toxic”. The TD50 in the series with Mus musculus [3] amounted to 117.73 mg/kg. The median effective dose (ED50) with Mus musculus [4] is 78.83 mg/kg. Besides, the “Ratio TD50/ED50” value in the series listed under Mus musculus [7] turned out to be 1.493.

One may read the TD50 as the dose at which the toxic effect under study appears in half of the subjects. The term ED50 denotes the dose that gives a 50% effect, or the effect in half of the subjects.
